Laboratory results taken from PMC6219704 (Cell chemical biology, 2018).

Experiments:
[1] = system: E. coli strains with A2503C, A2059G or A2059C in the 23S rRNA; assay: MIC against erythromycin-resistant strains with 23S rRNA mutations; type: cell-based, Escherichia coli; settings: Table S2 (not available)
Method in brief: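 Broth microdilution in Müller-Hinton broth with E. coli grown at 37°C. Test compounds started at 128 μM and were serially two-fold diluted, then halved again on adding bacteria to 2.5 × 10^4 CFU/well. Plates sealed and incubated overnight at 37°C. MIC taken as the lowest concentration preventing visible growth.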

[2] = target: E. coli ribosomes on H-ns-PPP mRNA (Escherichia coli, UniProt P60723); assay: Toeprinting assay in fully reconstituted in vitro translation system; type: biochemical; settings: 1-100 μM peptide, 100 μM thiostrepton; 15 min 37°C

CC[C@H]1OC(=O)[C@H](C)[C@@H](O[C@H]2C[C@@](C)(OC)[C@@H](O)[C@H](C)O2)[C@H](C)[C@@H](O[C@@H]2O[C@H](C)C[C@H](N(C)C)[C@H]2O)[C@](C)(O)C[C@@H](C)C(=O)[C@H](C)[C@@H](O)[C@]1(C)O [erythromycin]
Change in MIC with 23S rRNA mutations versus wildtype (in words) [1]: increased MIC

C=C(NC(=O)C(=C)NC(=O)c1csc(C2=N[C@@H]3c4csc(n4)[C@H]4NC(=O)c5csc(n5)[C@H]([C@](C)(O)[C@@H](C)O)NC(=O)[C@H]5CSC(=N5)/C(=C/C)NC(=O)[C@H]([C@@H](C)O)NC(=O)c5csc(n5)[C@]3(CC2)NC(=O)[C@H](C)NC(=O)C(=C)NC(=O)[C@H](C)NC(=O)[C@H]([C@@H](C)CC)N[C@@H]2C=Cc3c([C@H](C)O)cc(nc3[C@H]2O)C(=O)O[C@@H]4C)n1)C(N)=O [thiostrepton]
Toeprint result (in words) [2]: ribosomes can initiate at the AUG start codon but cannot translate further
